Only some compounds are listed: those with a hit (about 2% of all), similar ones and a draw of the others.
DNMT1 block – human DNMT1 methyltransferase inhibitors, primary screen, biochemical, molecular beacon, fluorescence, HinP1I cleavage, uHTS; DNA (cytosine-5)-methyltransferase 1 (Homo sapiens), P26358; inhibition (reported as % activation of signal), % at 10 µM; 0.83% of 360,000 active; AID 588458, 2011; in the data active means inhibition above about 50%
LMPTP inh – LMPTP phosphatase inhibitors, primary screen, biochemical, fluorescence intensity, uHTS | Low molecular weight phosphotyrosine protein phosphatase (Homo sapiens), P24666 | recombinant LMPTP-A, OMFP fluorogenic substrate | inhibition, % at 20 µM | 0.22% of 360,000 active;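 active means compounds that cut the enzyme signal by at least half of the control window in the single-dose screen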;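 further: plate controls were DMSO wells with enzyme plus substrate for no effect and substrate without enzyme for full effect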
Target sequence (P24666 whole entry, looked up): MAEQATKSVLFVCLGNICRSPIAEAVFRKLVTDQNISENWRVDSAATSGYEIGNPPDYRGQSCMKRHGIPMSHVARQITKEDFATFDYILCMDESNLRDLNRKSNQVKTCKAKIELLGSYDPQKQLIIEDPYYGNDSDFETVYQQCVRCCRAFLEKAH
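Buffer or medium: Bis-Tris pH 6.0, DTT, detergent; Assay system: LMPTP-A enzyme; Quantity: 0.625 nM enzyme; Detection: endpoint fluorescence intensity; Times: 50 min dark incubation at room temperature; Controls: substrate-only low control, DMSO enzyme-plus-substrate high control; Doses: single 20 µM dose; Read-out: percent inhibition versus substrate-only and uninhibited controls; Reagent: 400 µM OMFP.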
SUMO1-SIM PPI – modulators of SUMO1 protein-protein interactions, primary screen, biochemical, uHTS; Small ubiquitin-related modifier 1 (Homo sapiens), P63165; SUMO1 binding to a labelled peptide, TR-FRET, 1 h; inhibition, % at 20 µM; 0.33% of 360,000 active; AID 602429, 2012; in the data active means inhibition above about 37%
Target sequence (P63165 whole entry, looked up): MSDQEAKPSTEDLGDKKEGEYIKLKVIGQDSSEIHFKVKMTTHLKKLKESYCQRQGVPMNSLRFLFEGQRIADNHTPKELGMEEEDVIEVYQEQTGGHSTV
Scp1 inh – Scp-1 phosphatase inhibitors, primary screen, biochemical, colorimetric, uHTS; 0.88% of 340,000 active; Recombinant Scp1, phosphopeptide, malachite green phosphate absorbance; inhibition, % at 20 µM;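 active means inhibition above about 50% at 20 µM, limit read from the data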;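 further: plate controls were DMSO wells with enzyme for no effect and wells lacking enzyme for full effect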
Target sequence (Q9GZU7 76-261 limits assumed): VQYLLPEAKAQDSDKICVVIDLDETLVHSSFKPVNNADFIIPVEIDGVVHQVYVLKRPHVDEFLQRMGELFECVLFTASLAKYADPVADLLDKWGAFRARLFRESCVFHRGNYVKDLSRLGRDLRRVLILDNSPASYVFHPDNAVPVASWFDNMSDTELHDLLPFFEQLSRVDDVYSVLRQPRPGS
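assay system = SCP-1 phosphatase catalytic domain, residues 76-261 | buffer or medium = 50 mM Tris acetate pH 5.5, 0.005% Tween-20, 10 mM MgCl2 | incubation = enzyme reaction 45 min at room temperature, colour 5 min, stabilisation 30 min | signal = Phosphate-binding colour reagent, absorbance read at 630 nm | measure = % inhibition at 20 µM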
CSN deneddyl inh – inhibitors of CSN-mediated cullin deneddylation, primary screen, biochemical, fluorescence polarization, uHTS; AID 651999, 2013; Purified CSN, SCF-Nedd8-OG deneddylation; inhibition, % at 12.5 µM; COP9 signalosome complex subunit 5 (Homo sapiens), Q92905; 0.38% of 360,000 active;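 active means pattern-corrected inhibition above about 35%, with an unprinted fluorescence ratio check between 0.5 and 1.5, limit read from the data, passing the limit was not always enough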;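 further: 0% = enzyme with substrate and 100% = substrate without enzyme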
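Assay system: HEK293T-derived human Csn5 enzyme; quantity: 0.24 nM enzyme; medium: Tris/NaCl/DTT buffer, pH 7.5; also added: substrate SCFSkp2-Nedd8OG, 10 nM; doses: 12.5 µM compound; schedule: 90 min reaction at room temperature; signal: FP; read-out: % inhibition of substrate cleavage by Csn5; benchmarks: substrate-only high control, full reaction low control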
STEP block – STEP phosphatase inhibitors, primary screen, biochemical, fluorescence intensity, uHTS. Tyrosine-protein phosphatase non-receptor type 5 (Homo sapiens), P54829. recombinant STEP, OMFP fluorogenic substrate. inhibition, % at 20 µM. 0.25% of 360,000 active. AID 588621, 2011;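 active means inhibition at 20 µM, scaled per plate between control wells, above about 37%, limit read from the data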;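 further: 0% = DMSO with enzyme and substrate and 100% = substrate only without enzyme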
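System: isolated STEP enzyme; schedule: 20 min enzyme reaction at room temperature, protected from light; medium: Bis-Tris buffer pH 6.0, 2.5 mM DTT, 0.005% Tween 20; signal: fluorescence, 480/540 nm; dosing: single compound dose of 20 µM, 1% DMSO final; also added: OMFP substrate, 25 µM final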
DNMT1 confirm – DNMT1 methyltransferase inhibitor retest, confirmation, biochemical, molecular beacon, fluorescence, single concentration | AID 602385, 2012 | 8% of 2,300 active | DNMT1 molecular beacon HinP1I cleavage | shares compounds with DNMT1 block | inhibition, % at 10 µM;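 active means average inhibition of at least 30% in the single-concentration confirmation test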
DNMT1 interf – counter-screen for DNMT1 inhibitors: spectral interference | AID 602387 | 1% of 2,300 active | DNMT1 molecular beacon spectral interference counterscreen, fluorescence 485/520 | activation (fluorescence interference), % at 10 µM | shares compounds with DNMT1 block;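 active means activation of at least 30% at 10 µM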;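 further: DNMT1 catalytic domain with a HinP1I cleavage step and a FAM/dabcyl DNA beacon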
* marks the source's active call; other numbers are inactive results; / = no result shown.

SMILES | DNMT1 block | LMPTP inh | SUMO1-SIM PPI | Scp1 inh | CSN deneddyl inh | STEP block | DNMT1 confirm | DNMT1 interf
COc1ccc(/C=C/C(=O)NNC(=O)C(C)Oc2ccccc2F)cc1OC (stereo not drawn) | 1 | 0 | -16 | 0 | 0 | -2 | / | /
CSc1ccc(/C=C(/NC(=O)c2ccc(C)cc2)C(=O)Nc2cccc(C)c2)cc1 | 55* | 0 | 1 | -3 | -4 | 1 | 0 | 2
O=C(O)/C(=C\c1cccc(C(F)(F)F)c1)c1ccc(S(=O)(=O)N2CCCC2)s1 | 11 | -1 | -4 | 11 | 1 | -2 | / | /
Cc1ccccc1C1CC(=O)c2ccccc2C1C (stereo not drawn) | 4 | 2 | 3 | 1 | 1 | 5 | / | /
NC(=O)CC(NC(=O)Cc1ccc(Cl)cc1)c1ccc(N2CCC(Cc3ccccc3)CC2)c([N+](=O)[O-])c1 (stereo not drawn) | 71* | 1 | -4 | 0 | -2 | -1 | 1 | 2
CCOC(=O)c1cc(CC)sc1/N=C/c1c(O)ccc2ccccc12 | -5 | -2 | -6 | -5 | 3 | 2 | / | /
COc1ccc(-c2ccc3sc4ccccc4c(=O)c3c2)cn1 | 56* | 33 | 19 | 6 | 4 | 7 | 0 | -5
O=C(Nc1ccccc1)OCCc1ccccc1 | -2 | -1 | -1 | / | -2 | 2 | / | /
NC(=O)c1sc2nc(-c3ccco3)ccc2c1N | 98* | 13 | 37 | 4 | 34 | 10 | 5 | 5
O=C1CCCC(O)=C1N=Nc1ccc(C(=O)O)cc1 | 83* | 6 | 23 | 76* | 56 | 12 | 20 | 0
CC(=O)c1cccc(NC(=O)CN2C(=O)C3C4C=CC(C4)C3C2=O)c1 (stereo not drawn) | 50* | 0 | -2 | 0 | 2 | -3 | 1 | 1
CN(C)C(CNC(=O)c1cc2ccccc2o1)c1ccco1 (stereo not drawn) | 5 | -2 | 0 | -7 | 0 | -2 | / | /
CC(=O)c1ccc(NC(=S)N2CCN(CCN3C(=O)c4cccc5cccc(c45)C3=O)CC2)cc1 | 55* | 2 | -2 | 0 | -8 | 4 | 1 | -3
CCCCn1cnc2c(c(-c3ccccc3)c(-c3ccccc3)n2Cc2ccco2)c1=N | -2 | 0 | 1 | -3 | 4 | -2 | / | /
S=C(c1ccccc1)N1CCN(C(=S)c2ccccc2)CC1 | -2 | -1 | -1 | -7 | -3 | 3 | / | /
O=C(C[C@H]1C/C=C\C[C@H](NC(=O)OCC2c3ccccc3-c3ccccc32)C(=O)OC[C@H](Cc2ccccc2)NC1=O)N[C@H](CO)Cc1ccccc1 | 51* | 0 | 1 | -4 | 5 | -4 | 3 | -3
O=C(Cc1ccc(Br)cc1)OCC(=O)N1CCCCCC1 | 3 | -3 | 1 | 3 | 2 | 0 | / | /
COc1ccc(N(CC(=O)NCCSCc2ccco2)S(=O)(=O)c2ccccc2)cc1 | 76* | 1 | 0 | -13 | -1 | 1 | 4 | 5
Cc1ccnc(NC(=O)CCC(=O)N(CC(=O)NCCc2ccccc2)c2ccc(F)cc2)c1 | 2 | 1 | 5 | -3 | 0 | 3 | / | /
O=C(COc1ccc(Br)cc1)NCC1COc2ccccc2O1 (stereo not drawn) | 0 | 1 | 8 | -14 | 5 | 2 | / | /

From PubChem
